Assay results taken from ChEMBL document CHEMBL3352014, “Effect of acyclic monoterpene alcohols and their derivatives on TRP channels” (Bioorg Med Chem Lett, 2014).

What was measured:
[1] = target: T1, Transient receptor potential cation channel subfamily A member 1 (Rattus norvegicus, UniProt Q6RI86); assay: Agonist activity at rat TRPA1 expressed in HEK293 cells assessed as increase in intracellular Ca2+ concentration by Fluo-4-AM dye based spectrofluorimetry; format: cell-based
[2] = target: T1, Transient receptor potential cation channel subfamily A member 1; assay: Antagonist activity against rat TRPA1 expressed in HEK293 cells assessed as inhibition of AITC-induced increase in intracellular Ca2+ concentration by Fluo-4-AM dye based spectrofluorimetry; format: cell-based
[3] = target: Transient receptor potential cation channel subfamily M member 8 (Rattus norvegicus) (UniProt Q8R455); assay: Agonist activity at rat TRPM8 expressed in HEK293 cells assessed as increase in intracellular Ca2+ concentration by Fluo-4-AM dye based spectrofluorimetry relative to ionomycin; format: cell-based
Transient receptor potential cation channel subfamily M member 8 (Rattus norvegicus), sequence (Q8R455 whole entry, looked up): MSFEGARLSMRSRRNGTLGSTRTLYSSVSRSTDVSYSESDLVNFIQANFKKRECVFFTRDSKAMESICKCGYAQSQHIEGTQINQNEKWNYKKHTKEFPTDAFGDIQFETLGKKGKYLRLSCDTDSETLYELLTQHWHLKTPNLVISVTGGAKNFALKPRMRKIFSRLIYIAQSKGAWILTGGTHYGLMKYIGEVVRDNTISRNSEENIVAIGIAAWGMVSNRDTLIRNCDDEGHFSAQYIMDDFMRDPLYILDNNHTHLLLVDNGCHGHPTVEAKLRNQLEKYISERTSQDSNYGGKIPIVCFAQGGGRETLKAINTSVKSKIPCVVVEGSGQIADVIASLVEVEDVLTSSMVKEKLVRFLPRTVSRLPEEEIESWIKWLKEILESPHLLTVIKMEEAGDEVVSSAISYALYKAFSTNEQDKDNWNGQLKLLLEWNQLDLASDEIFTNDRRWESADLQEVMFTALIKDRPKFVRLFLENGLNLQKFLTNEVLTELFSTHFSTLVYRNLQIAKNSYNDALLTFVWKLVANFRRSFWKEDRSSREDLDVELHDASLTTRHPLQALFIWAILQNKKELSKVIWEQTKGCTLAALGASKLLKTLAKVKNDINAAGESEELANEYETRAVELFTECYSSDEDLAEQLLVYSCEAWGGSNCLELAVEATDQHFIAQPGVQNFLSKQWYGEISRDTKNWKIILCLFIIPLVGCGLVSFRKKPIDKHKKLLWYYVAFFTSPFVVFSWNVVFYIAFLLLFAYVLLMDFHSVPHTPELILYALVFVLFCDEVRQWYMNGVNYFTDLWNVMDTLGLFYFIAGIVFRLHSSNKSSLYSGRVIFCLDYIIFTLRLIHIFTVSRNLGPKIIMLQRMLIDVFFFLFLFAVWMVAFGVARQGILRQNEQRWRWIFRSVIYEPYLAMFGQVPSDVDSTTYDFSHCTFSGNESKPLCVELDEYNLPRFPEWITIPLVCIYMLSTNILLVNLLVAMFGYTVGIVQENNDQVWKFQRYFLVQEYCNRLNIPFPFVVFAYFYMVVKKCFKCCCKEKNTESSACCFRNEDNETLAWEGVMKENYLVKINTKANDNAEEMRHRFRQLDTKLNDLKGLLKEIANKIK
In short: (§1)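 Same stably transfected HEK293 Fluo-4 calcium assay: human TRPV1, rat TRPM8. Tyrode's buffer pH 7.4, 25 °C, ex 488/em 516 nm. Efficacy is the compound-evoked [Ca2+]i rise normalized to the maximal Ca2+ influx from 4 µM ionomycin. Means of at least 3 determinations.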

[4] = target: Transient receptor potential cation channel subfamily M member 8 (Rattus norvegicus, UniProt Q8R455); assay: Antagonist activity against rat TRPM8 expressed in HEK293 cells assessed as inhibition of icilin-induced increase in intracellular Ca2+ concentration by Fluo-4-AM dye based spectrofluorimetry; format: cell-based
Transient receptor potential cation channel subfamily M member 8 (Rattus norvegicus, UniProt Q8R455), sequence (Q8R455 whole entry): as the sequence (Q8R455 whole entry, looked up) above

[5] = target: T2, Transient receptor potential cation channel subfamily V member 1 (Homo sapiens, UniProt Q8NER1); assay: Agonist activity at human TRPV1 expressed in HEK293 cells assessed as increase in intracellular Ca2+ concentration by Fluo-4-AM dye based spectrofluorimetry relative to ionomycin; format: cell-based; in short: as §1
T2 sequence (Q8NER1 whole entry): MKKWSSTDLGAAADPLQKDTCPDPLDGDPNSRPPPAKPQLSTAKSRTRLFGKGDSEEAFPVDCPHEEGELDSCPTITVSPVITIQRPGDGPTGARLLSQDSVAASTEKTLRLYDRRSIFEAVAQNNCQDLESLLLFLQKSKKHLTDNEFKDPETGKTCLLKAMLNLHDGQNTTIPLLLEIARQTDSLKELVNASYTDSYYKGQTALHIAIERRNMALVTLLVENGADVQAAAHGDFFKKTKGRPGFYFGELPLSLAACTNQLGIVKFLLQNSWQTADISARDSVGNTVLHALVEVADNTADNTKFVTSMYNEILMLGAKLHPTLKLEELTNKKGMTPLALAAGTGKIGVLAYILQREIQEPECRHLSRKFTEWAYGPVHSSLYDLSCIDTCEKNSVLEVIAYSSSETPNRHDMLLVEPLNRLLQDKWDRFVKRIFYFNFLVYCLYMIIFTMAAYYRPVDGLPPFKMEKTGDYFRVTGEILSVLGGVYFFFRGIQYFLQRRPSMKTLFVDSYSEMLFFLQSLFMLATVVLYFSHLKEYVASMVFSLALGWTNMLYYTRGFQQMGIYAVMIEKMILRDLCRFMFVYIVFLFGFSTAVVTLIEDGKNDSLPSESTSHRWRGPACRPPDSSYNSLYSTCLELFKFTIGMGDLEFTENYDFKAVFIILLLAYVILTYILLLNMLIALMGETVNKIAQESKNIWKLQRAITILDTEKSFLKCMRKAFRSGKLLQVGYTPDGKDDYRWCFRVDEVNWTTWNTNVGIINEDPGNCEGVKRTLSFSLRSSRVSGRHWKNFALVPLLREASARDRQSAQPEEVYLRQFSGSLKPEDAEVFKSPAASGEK

[6] = target: T2, Transient receptor potential cation channel subfamily V member 1; assay: Antagonist activity against human TRPV1 expressed in HEK293 cells assessed as inhibition of capsaicin-induced increase in intracellular Ca2+ concentration by Fluo-4-AM dye based spectrofluorimetry; format: cell-based
[7] = target: T2, Transient receptor potential cation channel subfamily V member 1; assay: Agonist activity at human TRPV1 expressed in HEK293 cells assessed as increase in intracellular Ca2+ concentration by Fluo-4-AM dye based spectrofluorimetry; format: cell-based
In short: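 HEK293 stably expressing human TRPV1 or rat TRPM8, grown in EMEM with non-essential amino acids, 10% FBS, 2 mM glutamine, 37 °C, 5% CO2. Fluo-4-AM loaded 1 h at room temperature; cells in Tyrode's buffer pH 7.4, about 100,000 per stirred cuvette. Fluorescence (ex 488/em 516 nm) read at 25 °C before and after various compound concentrations. EC50 from sigmoidal variable-slope fit; at least 3 determinations.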

[8] = target: T3, Transient receptor potential cation channel subfamily M member 8 (Homo sapiens, UniProt Q7Z2W7); assay: Agonist activity at TRPM8 (unknown origin) relative to untreated control
Target sequence in this assay (Q7Z2W7 whole entry, looked up): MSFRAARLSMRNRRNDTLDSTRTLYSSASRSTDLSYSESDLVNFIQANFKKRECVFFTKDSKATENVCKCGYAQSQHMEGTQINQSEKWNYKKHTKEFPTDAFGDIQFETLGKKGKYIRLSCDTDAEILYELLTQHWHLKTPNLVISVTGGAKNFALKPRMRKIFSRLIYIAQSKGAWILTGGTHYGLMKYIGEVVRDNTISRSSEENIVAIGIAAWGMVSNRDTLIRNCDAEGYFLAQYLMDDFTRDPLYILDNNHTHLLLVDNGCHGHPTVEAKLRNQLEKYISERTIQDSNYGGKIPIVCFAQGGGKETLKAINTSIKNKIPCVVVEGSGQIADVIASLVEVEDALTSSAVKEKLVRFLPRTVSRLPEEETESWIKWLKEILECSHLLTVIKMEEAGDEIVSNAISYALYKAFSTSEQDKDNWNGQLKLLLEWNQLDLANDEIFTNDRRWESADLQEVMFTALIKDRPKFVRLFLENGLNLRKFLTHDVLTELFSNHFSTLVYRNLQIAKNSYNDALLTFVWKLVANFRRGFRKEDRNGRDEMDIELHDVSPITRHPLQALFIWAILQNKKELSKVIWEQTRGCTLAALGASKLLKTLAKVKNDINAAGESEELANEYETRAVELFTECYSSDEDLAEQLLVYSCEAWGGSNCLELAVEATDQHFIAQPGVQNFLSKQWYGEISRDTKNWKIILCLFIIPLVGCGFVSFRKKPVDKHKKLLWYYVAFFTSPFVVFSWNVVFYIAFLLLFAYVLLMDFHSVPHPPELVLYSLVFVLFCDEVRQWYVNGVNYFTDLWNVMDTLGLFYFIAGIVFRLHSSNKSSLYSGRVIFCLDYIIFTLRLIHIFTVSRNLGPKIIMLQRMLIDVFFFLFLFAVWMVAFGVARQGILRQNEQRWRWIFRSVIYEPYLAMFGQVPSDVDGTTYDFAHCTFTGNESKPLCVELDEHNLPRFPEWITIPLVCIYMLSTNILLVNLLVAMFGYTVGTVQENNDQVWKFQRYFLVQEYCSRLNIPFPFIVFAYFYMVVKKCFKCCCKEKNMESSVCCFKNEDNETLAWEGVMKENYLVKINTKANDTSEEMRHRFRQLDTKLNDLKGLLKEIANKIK

[9] = target: T3, Transient receptor potential cation channel subfamily M member 8; assay: Agonist activity at TRPM8 (unknown origin)
Target sequence in this assay (Q7Z2W7 whole entry): as the sequence (Q7Z2W7 whole entry, looked up) above

T1 sequence (Q6RI86 whole entry): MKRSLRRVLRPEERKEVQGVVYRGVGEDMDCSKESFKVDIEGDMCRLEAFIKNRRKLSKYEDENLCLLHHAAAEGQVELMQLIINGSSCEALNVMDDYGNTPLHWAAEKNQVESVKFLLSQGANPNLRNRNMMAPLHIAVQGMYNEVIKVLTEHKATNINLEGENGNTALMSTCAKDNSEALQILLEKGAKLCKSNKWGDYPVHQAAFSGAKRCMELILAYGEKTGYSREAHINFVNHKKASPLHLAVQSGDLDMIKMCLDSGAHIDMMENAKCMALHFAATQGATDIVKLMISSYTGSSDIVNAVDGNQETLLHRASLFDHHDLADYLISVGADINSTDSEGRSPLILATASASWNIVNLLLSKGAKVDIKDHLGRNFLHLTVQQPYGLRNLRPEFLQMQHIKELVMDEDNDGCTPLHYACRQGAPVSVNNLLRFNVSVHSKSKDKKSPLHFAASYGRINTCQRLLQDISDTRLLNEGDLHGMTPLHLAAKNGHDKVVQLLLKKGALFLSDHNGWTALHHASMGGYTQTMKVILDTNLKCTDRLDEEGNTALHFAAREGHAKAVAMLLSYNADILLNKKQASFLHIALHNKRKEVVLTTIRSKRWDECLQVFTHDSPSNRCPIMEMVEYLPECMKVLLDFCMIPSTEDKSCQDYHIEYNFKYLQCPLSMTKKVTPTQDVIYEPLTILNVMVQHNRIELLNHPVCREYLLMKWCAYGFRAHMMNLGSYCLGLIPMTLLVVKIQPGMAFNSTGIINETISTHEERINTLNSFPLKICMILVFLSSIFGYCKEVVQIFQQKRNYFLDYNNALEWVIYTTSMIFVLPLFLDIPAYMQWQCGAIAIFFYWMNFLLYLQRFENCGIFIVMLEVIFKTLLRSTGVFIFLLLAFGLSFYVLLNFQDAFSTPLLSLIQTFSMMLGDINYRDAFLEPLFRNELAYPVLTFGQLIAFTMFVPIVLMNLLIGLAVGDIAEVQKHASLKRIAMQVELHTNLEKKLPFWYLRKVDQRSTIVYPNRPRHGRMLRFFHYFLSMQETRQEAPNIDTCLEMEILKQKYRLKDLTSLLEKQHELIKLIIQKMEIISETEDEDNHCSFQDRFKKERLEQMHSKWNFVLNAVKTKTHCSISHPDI

Row | Structure (SMILES) | EC50 [1] | IC50 [2] | Efficacy [3] | IC50 [4] | Efficacy [5] | IC50 [6] | EC50 [7] | Efficacy [8] | EC50 [9]
1 | CC(C)=CCC/C(C)=C/COC(=O)c1ccc(C#N)cc1 | 0.48 µM | 0.73 µM | < 10% | > 100 µM | < 10% | > 100 µM | – | – | –
2 | CC(C)=CCC/C(C)=C/COC(=O)Cc1ccc(Cl)cc1 | 0.12 µM | 0.13 µM | < 10% | > 100 µM | < 10% | > 100 µM | – | – | –
3 | CC(C)=CCC/C(C)=C\COC(=O)Nc1ccc(C(C)(C)C)cc1 | 0.041 µM | 0.29 µM | < 10% | > 100 µM | 24% | 74.6 µM | 7.8 µM | – | –
4 | COc1ccc(CC(=O)OC/C=C(\C)CCC=C(C)C)cc1 | 0.51 µM | 0.38 µM | < 10% | > 100 µM | 13.2% | > 100 µM | 8 µM | – | –
5 | CC(=O)OC/C=C(/C)CCC=C(C)C [NERYL ACETATE] | 13.3 µM | 20.7 µM | < 10% | > 100 µM | < 10% | > 100 µM | – | – | –
6 | CC(C)=CCC/C(C)=C\COC(=O)Cc1ccc2ccccc2c1 | 0.081 µM | 0.18 µM | < 10% | > 100 µM | < 10% | > 100 µM | – | – | –
7 | CC(C)=CCCC(C)CCOC(=O)Cc1ccc(Cl)cc1 (configuration not stated) | – | – | < 10% | 0.83 µM | < 10% | > 100 µM | – | – | –
8 | CC(C)=CCC/C(C)=C\CNC(=O)Nc1cccc(Cl)c1 | 0.43 µM | 0.41 µM | < 10% | 0.71 µM | 20.1% | 0.38 µM | 1.7 µM | – | –
9 | CC(C)=CCCC(C)CCOC(=O)CCc1ccccc1 (configuration not stated) | 0.16 µM | 0.34 µM | < 10% | > 100 µM | < 10% | > 100 µM | – | – | –
10 | CC(C)=CCC/C(C)=C\COC(=O)CCc1ccccc1 | 0.11 µM | 0.11 µM | < 10% | 0.29 µM | < 10% | > 100 µM | – | – | –
11 | CC(C)=CCC/C(C)=C\COC(=O)c1ccc(C#N)cc1 | 0.26 µM | 0.34 µM | < 10% | > 100 µM | < 10% | > 100 µM | – | – | –
12 | CC(C)=CCCC(C)CCOC(=O)c1ccc(C)cc1 (configuration not stated) | 0.28 µM | 0.87 µM | < 10% | > 100 µM | < 10% | > 100 µM | – | – | –
13 | CC(C)=CCC/C(C)=C\CNC(=O)Oc1ccc(C(C)(C)C)cc1 | 0.018 µM | 0.029 µM | < 10% | > 100 µM | 15.8% | > 100 µM | 6.5 µM | – | –
14 | CC(C)=CCC/C(C)=C/CNC(=O)NC1CCCCC1 | 4.9 µM | 11.8 µM | < 10% | > 100 µM | 36% | 9.9 µM | 4.8 µM | – | –
15 | CC(C)=CCC/C(C)=C/CNC(=O)Oc1ccc(C(C)(C)C)cc1 | 0.045 µM | 0.038 µM | < 10% | 86.5 µM | 22.4% | 92.3 µM | 10.7 µM | – | –
16 | CC(C)=CCC/C(C)=C/CO [GERANIOL] | – | > 100 µM | < 10% | > 100 µM | < 10% | > 100 µM | – | 28% | 5900 µM
17 | CC(C)=CCC/C(C)=C\CNC(=O)NC1CCCCC1 | 2.65 µM | 4.4 µM | < 10% | 30 µM | 50.1% | 15.7 µM | 8.9 µM | – | –
18 | CC(C)=CCC/C(C)=C/CNC(=O)Cc1ccc(Cl)cc1 | 1.2 µM | 1.4 µM | < 10% | 3.8 µM | 57.5% | 0.89 µM | 1.1 µM | – | –
19 | CC(C)=CCC/C(C)=C/CNC(=O)Nc1ccc(C(C)(C)C)cc1 | 0.092 µM | 0.57 µM | < 10% | > 100 µM | 21.9% | 76.8 µM | 8.7 µM | – | –
